PAX8 inh HTS: lowers PAX8-driven luciferase in RMG-I cells; RMG-I TPO-luciferase reporter, SteadyGlo, 24 h; inhibition, % at 12.6 µM; 360,000 tested, 1.2% active;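 active = mean replicate inhibition at least 60% with every replicate also reaching 60%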;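 also: luciferase light reporting Pax8 driven TPO promoter activity; plate controls were median of neutral control wells for no effect and mitoxantrone controls for full effect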
PfHsp90 set2: reduces growth (ATP signal) of yeast expressing P. falciparum Hsp90 | S. cerevisiae expressing PfHsp90, BacTiter-Glo ATP, 48 h; yeast lacking PDR1 and PDR3 efflux regulators | inhibition, % at 9.4 µM | 310,000 tested, 0.32% active | AID 504621;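 active = every replicate shows inhibition above about 80%, whatever the replicate mean, limit read from the data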;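 also: 0% = DMSO neutral controls and 100% = 20 µM radicicol positive controls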
Rtt109 HAT inh: C. albicans Rtt109 histone acetyltransferase inhibition; Q5AAJ8; purified Rtt109/Vps75, ThioGlo CoA-SH fluorescence, 4 h; inhibition, % at 34.9 µM; 330,000 tested, 0.16% active;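 active = inhibition of at least 50% in every replicate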
Target sequence (Q5AAJ8 whole entry, looked up): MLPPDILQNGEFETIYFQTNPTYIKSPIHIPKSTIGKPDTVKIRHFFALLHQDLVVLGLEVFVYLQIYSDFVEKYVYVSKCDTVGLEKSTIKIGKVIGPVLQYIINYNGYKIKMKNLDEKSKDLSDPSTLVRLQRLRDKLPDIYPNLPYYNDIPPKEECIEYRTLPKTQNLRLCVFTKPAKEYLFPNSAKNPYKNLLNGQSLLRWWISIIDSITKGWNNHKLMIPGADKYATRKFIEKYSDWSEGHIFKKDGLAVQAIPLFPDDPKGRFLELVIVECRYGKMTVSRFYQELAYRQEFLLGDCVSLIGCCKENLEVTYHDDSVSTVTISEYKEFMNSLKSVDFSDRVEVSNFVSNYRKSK
Arr AP2 block: blocks beta-arrestin peptide binding to AP2 adaptin; FITC-arrestin peptide / GST-AP2 beads, flow cytometry; AP2 beta2 appendage carries R879A mutation; inhibition, % at 10 µM; 340,000 tested, 0.31% active; AID 504490;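 active = inhibition above a set limit, near 3 SD of compounds lacking own fluorescence, cut at about 54% in these data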;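 also: plate controls were DMSO wells for no effect and 5 µM unlabelled arrestin peptide for full effect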
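Material – AP2 appendage R879A on GSH beads · Buffer or medium – PBS with 0.05% Tween 20 and 0.1% BSA · Probe or stimulus – fluorescein-tagged arrestin peptide at 50 nM final · Incubation – compound with beads 12 min RT, then probe 1 h RT · Detection – high-throughput flow cytometry of beads, ex 488, em 535 nm · Evaluation – percent response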
Glyco luc inh: blocks N-linked glycosylation in D54 reporter cells. D54 ERlucT glycosylation luciferase reporter, 24 h; percent of 100 nM tunicamycin response. reporter increase, % at 12.5 µM. 360,000 tested, 0.23% active. AID 588692;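 active = mean luciferase reporter signal, scaled so untreated is 0 and the glycosylation-blocking control 100, at or above a set limit in every replicate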;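 also: luciferase carries N-glycosylation sites so blocking glycosylation raises the light; 0% = median of neutral control wells and 100% = median of 100 nM tunicamycin wells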
HIV Env fusion: inhibitors of HIV Env-mediated cell fusion; inhibition, % at 12.3 µM; HeLa-JRFL Env/CEM21 cell fusion, luciferase; 360,000 tested, 1.1% active;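 active = mean replicate inhibition score of at least 50 and every replicate individually at or above 50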;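 also: 0% = plate neutral controls and 100% = maraviroc near 300 nM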
Numbers without * were called inactive; [ ] = remark or other dose. The list is not random: actives were taken first. Their share in the collection is about 2.3%.

Screening CN1/C(=C\C=Nc2ccccc2)C(C)(C)c2ccccc21 returned PfHsp90 set2 3.3, Rtt109 HAT inh 20.0, Arr AP2 block -4.0, Glyco luc inh -3.8 and HIV Env fusion 64.3*.
For COCCNC(=O)N1[C@H]2CC[C@@H]1C(C(=O)OC)=C(c1ccc(-c3ccccc3)c(F)c1)C2 the results were PAX8 inh HTS 7.5, PfHsp90 set2 12.9, Rtt109 HAT inh 0.2, Arr AP2 block 6.2, Glyco luc inh -5.0 and HIV Env fusion 57.4*.
For COC(=O)C1=C(c2ccc(F)cc2OCc2ccccc2)C[C@@H]2CC[C@H]1N2C(=O)NCc1ccc(C)cc1 the results were PAX8 inh HTS 102.2*, PfHsp90 set2 -56.6, Rtt109 HAT inh -10.4, Arr AP2 block 7.2, Glyco luc inh -9.1 and HIV Env fusion 29.6.
O=c1[nH]c2ccccc2n1C1CCN(C(c2ccccc2OC(F)(F)F)c2nnnn2Cc2ccccc2)CC1 (stereo not given) was read as PAX8 inh HTS 83.6*, Glyco luc inh -10.5 and HIV Env fusion -44.1.
For Cc1cccc(C)c1-n1nnnc1C(c1cccs1)N1CCC(n2c(=O)[nH]c3ccccc32)CC1 (stereo not given) the results were PAX8 inh HTS -13.6, Glyco luc inh -4.9 and HIV Env fusion 25.4.
COc1ccc(C(c2nnnn2-c2ccc(OC)cc2)N2CCC(n3c(=O)[nH]c4ccccc43)CC2)cc1 (stereo not given) was read as PAX8 inh HTS 50.5, Glyco luc inh -5.1 and HIV Env fusion -10.8.
O=C(O)[C@@H]1[C@@H](CO)[C@@H]2Cn3c(ccc(-c4ccccc4)c3=O)[C@H]1N2C(=O)C1CCCCC1 was read as PAX8 inh HTS -12.4.
Screening CC(C)c1oc(=O)cc2c1[C@@H](O)[C@H]1OC(=O)[C@@]3(C)CC[C@@H](O)[C@@]2(C)C13 (stereo not given in full) returned PAX8 inh HTS 36.8, PfHsp90 set2 -1.0, Rtt109 HAT inh 2.0, Arr AP2 block 4.6, Glyco luc inh -13.6 and HIV Env fusion inactive.
For O=c1[nH]c2ccccc2n1C1CCN(C(c2cc3ccccc3o2)c2nnnn2-c2ccc3c(c2)OCCO3)CC1 (stereo not given) the results were PAX8 inh HTS 103.2*, Glyco luc inh -19.4 and HIV Env fusion 23.2.
`COC(=O)C1=C(c2ccc(F)cc2OCc2ccccc2)C[C@@H]2CC[C@H]1N2C(=O)NCc1ccc(F)cc1` gave PAX8 inh HTS 6.6, PfHsp90 set2 -11.9, Rtt109 HAT inh -3.1, Arr AP2 block -0.6, Glyco luc inh -3.2 and HIV Env fusion 1.8.
`COC(=O)C1=C(c2ccc(F)cc2OCc2ccccc2)C[C@@H]2CC[C@H]1N2C(=O)NC1Cc2ccccc2C1` gave PAX8 inh HTS 88.6*, PfHsp90 set2 7.5, Rtt109 HAT inh 3.5, Arr AP2 block 17.8, Glyco luc inh -8.4 and HIV Env fusion 57.2*.
For O=C(O)[C@H]1[C@H](CO)[C@H]2Cn3c(ccc(-c4ccc(F)cc4)c3=O)[C@@H]1N2CC1CCCCC1 the results were PAX8 inh HTS -10.1 and HIV Env fusion -3.9[16.7 µM].
For CCCNC(=O)N1[C@@H]2Cn3c(ccc(-c4ccccc4OC)c3=O)[C@H]1[C@@H](C(=O)OC)[C@@H]2CO the results were PAX8 inh HTS -1.4.
CN1/C(=C\C=C2C(=O)NC(=O)NC2=O)C(C)(C)c2ccccc21 was read as PAX8 inh HTS -0.6, PfHsp90 set2 6.7, Rtt109 HAT inh 5.6, Arr AP2 block -54.2, Glyco luc inh 1.8 and HIV Env fusion 40.0.
For COc1ccc(OC)c(N2C(=O)NC(=O)/C(=C/c3ccc([N+](=O)[O-])s3)C2=O)c1 the results were PAX8 inh HTS 14.2, PfHsp90 set2 105.4*, Rtt109 HAT inh 25.2, Arr AP2 block 31.6, Glyco luc inh 3.8 and HIV Env fusion 2.9.
Screening CC(C)c1oc(=O)cc2c1[C@@H](O)[C@H]1OC(=O)[C@@]3(C)C[C@@H](O)[C@@H](O)[C@@]2(C)C13 (stereo not given in full) returned PAX8 inh HTS 85.9*, PfHsp90 set2 -4.7, Rtt109 HAT inh -9.2, Arr AP2 block 11.0, Glyco luc inh -20.3 and HIV Env fusion -256.7.

Compound activity as filed in PubChem.
